Laboratory results taken from ChEMBL document CHEMBL1133603, “Synthesis and antimalarial activity of artemisinin derivatives containing an amino group” (2000).
Where “and” joins values, the source holds several entries; their conditions need not be identical. Identical values can stand only once.

Assays:
[1] = test system: Monkey; assay: Percent parasitaemia before treatment at a dose of 10 mg/kg/day after oral administration on Plasmodium knowlesi in rhesus monkeys (7-day treatment); format: functional, Cercopithecidae
Method in brief: (§1)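 Rhesus monkeys inoculated intravenously on D0 with 2 × 107 P. knowlesi. Compounds given orally once daily D0–D6 (7-day treatment) at 3.16 or 10.0 mg/kg/day, as stated per line. Parasitaemia followed to assess clearance rapidity; cure or recrudescence also recorded.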

[2] = test system: Monkey; assay: Percent parasitaemia before treatment at a dose of 3.16 mg/kg/day after oral administration on Plasmodium knowlesi in rhesus monkeys (7-day treatment); format: functional, Cercopithecidae; method in brief: as §1
[3] = test system: Monkey; assay: Mean time for 50% reduction in parasitaemia at a dose of 10 mg/kg/day after oral administration on Plasmodium knowlesi in rhesus monkeys (7-day treatment); format: functional, Cercopithecidae; method in brief: as §1
[4] = test system: Monkey; assay: Mean time for 50% reduction in parasitaemia at a dose of 3.16 mg/kg/day after oral administration on Plasmodium knowlesi in rhesus monkeys (7-day treatment); format: functional, Cercopithecidae; method in brief: as §1
[5] = test system: Monkey; assay: Mean time for 90% reduction in parasitaemia at a dose of 10 mg/kg/day after oral administration on Plasmodium knowlesi in rhesus monkeys (7-day treatment); format: functional, Cercopithecidae; method in brief: as §1
[6] = test system: Monkey; assay: Mean time for 90% reduction in parasitaemia at a dose of 3.16 mg/kg/day after oral administration on Plasmodium knowlesi in rhesus monkeys (7-day treatment); format: functional, Cercopithecidae; method in brief: as §1
[7] = test system: Monkey; assay: Time of clearance after oral administration on Plasmodium knowlesi in rhesus monkeys (7-day treatment); format: functional, Cercopithecidae; method in brief: as §1
[8] = test system: Plasmodium berghei; assay: Antimalarial activity against Plasmodium berghei […] after subcutaneous dose; format: functional
Method in brief: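 Mice inoculated intraperitoneally on day 0 with 1.5 × 107 P. berghei K173 parasitized cells. Test agents dissolved or ground in water or peanut oil, given once daily D0–D3 at 0.625, 1.25, 2.5, 5 and 10 mg/kg, orally or subcutaneously. Blood smears taken D4, stained and examined by microscopy.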

[9] = test system: Plasmodium berghei; assay: Antimalarial activity against Plasmodium berghei K173 after peroral dose
[10] = test system: Plasmodium berghei; assay: as above; remark: listed apart in the source
[11] = test system: Monkey; assay: Percent parasitaemia before treatment at a dose of 10 mg/kg/day after oral administration on Plasmodium knowlesi in rhesus monkeyss (7-day treatment); format: functional, Cercopithecidae; method in brief: as §1

Compound | Parasitemia [1] | Parasitemia [2] | Reduction [3] | Reduction [4] | Reduction [5] | Reduction [6] | Parasite_Clearance_time [7] | SD50 [8] | SD90 [8] | SD50 [9] | SD90 [10] | Parasitemia [11]
C[C@@H]1CCC2[C@@H](C)[C@@H](OCCN(C)C)O[C@@H]3O[C@@]4(C)CCC1[C@@]23OO4.O=C(O)C(=O)O (stereo partly specified) | 42.5% | 51.5% | 6.25 h | 5.29 h | 13.98 h | 12.09 h | 44 h | 24.57 mg/kg/day | 255.83 mg/kg/day | 1.61 mg/kg/day | 4.71 mg/kg/day | 
CCN(CC)CCO[C@H]1O[C@@H]2O[C@@]3(C)CCC4[C@H](C)CCC([C@H]1C)[C@]42OO3.O=C(O)C(=O)O (stereo partly specified) |  |  |  | 4.5 h |  | 11.38 h | 52 h | 24.57 mg/kg/day | 255.83 mg/kg/day |  |  | 
C[C@@H]1CCC2[C@@H](C)[C@@H](OCCNCCO)O[C@@H]3O[C@@]4(C)CCC1[C@@]23OO4.O=C(O)/C=C\C(=O)O (stereo partly specified) |  |  |  | 4.5 h |  | 11.38 h | 52 h | 27.66 mg/kg/day | 165.96 mg/kg/day | 1.74 mg/kg/day | 5.08 mg/kg/day | 74%
C[C@@H]1CCC2[C@@H](C)[C@@H](OCCCN3CCOCC3)O[C@@H]3O[C@@]4(C)CCC1[C@@]23OO4.O=C(O)/C=C/C(=O)O (stereo partly specified) |  |  |  |  |  |  |  |  |  | 1.33 mg/kg/day | 11.19 mg/kg/day | 
C[C@@H]1CCC2[C@@H](C)[C@@H](OCCN3CCOCC3)O[C@@H]3O[C@@]4(C)CCC1[C@@]23OO4.O=C(O)/C=C\C(=O)O (stereo partly specified) |  |  |  |  |  |  |  |  |  | 1.82 mg/kg/day | 7.29 mg/kg/day | 
C[C@@H]1CCC2[C@@H](C)[C@@H](OCCCN3CCOCC3)O[C@@H]3O[C@@]4(C)CCC1[C@@]23OO4.O=C(O)/C=C\C(=O)O (stereo partly specified) |  |  |  | 5.19 h |  | 11.8 h | 40 h | 5.57 mg/kg/day | 302.49 mg/kg/day | 1.82 mg/kg/day | 5.28 mg/kg/day | 
C[C@@H]1CCC2[C@@H](C)[C@@H](OCCN3CCOCC3)O[C@@H]3O[C@@]4(C)CCC1[C@@]23OO4.O=C(O)C(=O)O (stereo partly specified) |  |  |  |  |  |  |  |  |  | 1.61 mg/kg/day | 5.26 mg/kg/day | 
C[C@H]1C(OC(=O)CCC(=O)O)O[C@@H]2O[C@@]3(C)CCC4[C@H](C)CCC1[C@]42OO3 (stereo partly specified) | 35% | 42.7% | 8.21 h | 7.84 h | 13.74 h | 13.3 h | 50 h and 54 h |  |  | 6.33 mg/kg/day | 23.39 mg/kg/day | 
